Data on 17 molecules can be found in ChEMBL document CHEMBL4152190, “Microwave-assisted one-pot synthesis of new phenanthrene fused-tetrahydrodibenzo-acridinones as potential cytotoxic and apoptosis inducing agents” (Eur J Med Chem, 2018).

As a reminder, the IC50 is the concentration that inhibits the measured activity by half.

One experiment relates to HeLa. The experiment is described as follows: Cytotoxicity against human HeLa cells after 48 hrs by MTT assay. The format is functional, cell-based. The method in brief:
(§1)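 ATCC lines grown in DMEM or RPMI with 10% FBS and antibiotic-antimycotic, 37 °C, 5% CO2. Seeded at 3×10^4 cells/well, 24 h before dosing with vehicle (DMSO) controls. […] Cisplatin as reference.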
On the technique in general: Tetrazolium dyes change colour on reduction, which living cells bring about.

Another experiment concerns HEK-293T. The experiment is described as follows: Cytotoxicity against human HEK293T cells after 48 hrs by MTT assay. Type of experiment: cell-based. In outline:
as §1

For a further experiment, the system named is HT-1080. The experiment is described as follows: Cytotoxicity against human HT1080 cells after 48 hrs by MTT assay. The format is functional, cell-based. Particulars: HT-1080, 48 h. In outline:
as §1

The subject of the next experiment is PC-3. The experiment is described as follows: Cytotoxicity against human PC3 cells after 48 hrs by MTT assay. Type of experiment: functional, cell-based. Particulars: PC-3, 48 h. The method in brief: as §1
Another experiment deals with SK-OV-3. Put plainly: Cytotoxicity against human SKOV3 cells after 48 hrs by MTT assay. Particulars: SK-OV-3, 48 h. Type of experiment: functional, cell-based. In outline:
as §1

On to `COc1cc2c3c(c4cc(OC)c(OC)cc4c2cc1OC)C(c1cc(OC)c(O)c(OC)c1)C1=C(CC(C)(C)CC1=O)N3` (stereo not given), for which the IC50 in the experiment on HeLa was 9.42 µM; in the experiment on HEK-293T, above 50 µM; with HT-1080, 7.64 µM; in the experiment with PC-3, 6.84 µM; in the experiment with SK-OV-3, 6.5 µM.

For the molecule `COc1ccc(C2C3=C(CCCC3=O)Nc3c2c2cc(OC)c(OC)cc2c2cc(OC)c(OC)cc32)cc1OC` (stereo not given), the IC50 in the experiment on HeLa was above 50 µM; in the experiment on HEK-293T, above 50 µM; with HT-1080, 25.7 µM; with PC-3 it was above 50 µM; in the experiment with SK-OV-3, 11.5 µM.

Take `COc1cc2c3c(c4cc(OC)c(OC)cc4c2cc1OC)C(c1cccc2ccccc12)C1=C(CCCC1=O)N3` (stereo not given): the IC50 in the experiment with HeLa is 6.87 µM; in the experiment on HEK-293T, 14.4 µM; in the experiment on HT-1080, 3.83 µM; in the experiment with PC-3, 5.31 µM; in the experiment with SK-OV-3 it was 2.67 µM.

As for `COc1ccc(C2C3=C(CC(C)(C)CC3=O)Nc3c2c2cc(OC)c(OC)cc2c2cc(OC)c(OC)cc32)cc1OC` (stereo not given), the IC50 in the experiment with HeLa turned out to be 28.1 µM; in the experiment on HEK-293T, 43.5 µM; in the experiment with HT-1080, 21.3 µM; in the experiment with PC-3, 17.6 µM; with SK-OV-3, 13.7 µM.

Take `COc1cc2c3c(c4cc(OC)c(OC)cc4c2cc1OC)C(c1ccc2c(c1)OCO2)C1=C(CC(C)(C)CC1=O)N3` (stereo not given): the IC50 worked out at 1.35 µM in the experiment with HeLa; 24.6 µM with HEK-293T; 4.32 µM in the experiment with HT-1080; 7.7 µM with PC-3; 4.66 µM in the experiment on SK-OV-3.

For `COc1cc2c3c(c4cc(OC)c(OC)cc4c2cc1OC)C(c1cccs1)C1=C(CCCC1=O)N3` (stereo not given), the IC50 in the experiment on HeLa stood at 2.46 µM; in the experiment on HEK-293T, 15.5 µM; in the experiment on HT-1080 it was 3.78 µM; in the experiment on PC-3, 5.89 µM; in the experiment with SK-OV-3, 2.35 µM.

Take `COc1cc2c3c(c4cc(OC)c(OC)cc4c2cc1OC)C(c1ccc(C(C)C)cc1)C1=C(CC(C)(C)CC1=O)N3` (stereo not given): the IC50 in the experiment on HeLa was above 50 µM; in the experiment with HEK-293T, 25.7 µM; in the experiment on HT-1080 it was 32.3 µM; in the experiment on PC-3, above 50 µM; in the experiment with SK-OV-3, 11.5 µM.

As to `COc1cc(C2C3=C(CC(C)(C)CC3=O)Nc3c2c2cc(OC)c(OC)cc2c2cc(OC)c(OC)cc32)ccc1O` (stereo not given), the IC50 in the experiment on HeLa was 11.7 µM; in the experiment on HEK-293T, above 50 µM; in the experiment with HT-1080 it was 9.83 µM; with PC-3, 23.8 µM; in the experiment with SK-OV-3 it was 13.6 µM.

As to `COc1cc2c3c(c4cc(OC)c(OC)cc4c2cc1OC)C(c1cc(OC)c(OC)c(OC)c1)C1=C(CC(C)(C)CC1=O)N3` (stereo not given), the IC50 in the experiment on HeLa amounted to 12.1 µM; with HEK-293T it was 29.2 µM; in the experiment with HT-1080, 16.3 µM; in the experiment on PC-3, 8.9 µM; in the experiment with SK-OV-3, 10.8 µM.

In the case of `COc1cc2c3c(c4cc(OC)c(OC)cc4c2cc1OC)C(c1cccs1)C1=C(CC(C)(C)CC1=O)N3` (stereo not given), the IC50 with HeLa is 2.28 µM; with HEK-293T, 18.9 µM; with HT-1080, 5.87 µM; with PC-3, 7.1 µM; with SK-OV-3, 1.6 µM.

Turning to `COc1cc2c3c(c4cc(OC)c(OC)cc4c2cc1OC)C(c1ccc(Cl)cc1)C1=C(CC(C)(C)CC1=O)N3` (stereo not given), the IC50 in the experiment with HeLa was 38.8 µM; with HEK-293T it was above 50 µM; in the experiment with HT-1080, 30.1 µM; with PC-3 it was above 50 µM; in the experiment on SK-OV-3 it was 15.9 µM.

Turning to `COc1cc2c3c(c4cc(OC)c(OC)cc4c2cc1OC)C(c1sccc1C)C1=C(CC(C)(C)CC1=O)N3` (stereo not given), the IC50 with HeLa stood at 3.7 µM; in the experiment on HEK-293T, 33.5 µM; in the experiment on HT-1080 it was 8.85 µM; in the experiment with PC-3, 21.6 µM; in the experiment with SK-OV-3 it was 2.89 µM.

Take `COc1cc2c3c(c4cc(OC)c(OC)cc4c2cc1OC)C(c1ccc(C(F)(F)F)cc1)C1=C(CC(C)(C)CC1=O)N3` (stereo not given): the IC50 in the experiment on HeLa is above 50 µM; with HEK-293T it was 35.7 µM; in the experiment on HT-1080, 15.6 µM; in the experiment with PC-3, 31.4 µM; with SK-OV-3, 18.6 µM.

Turning to `COc1cc2c3c(c4cc(OC)c(OC)cc4c2cc1OC)C(c1ccc(Br)cc1)C1=C(CC(C)(C)CC1=O)N3` (stereo not given), the IC50 in the experiment on HeLa worked out at 31.6 µM; in the experiment with HEK-293T, 36.3 µM; in the experiment on HT-1080, 11.6 µM; with PC-3, 12.4 µM; in the experiment on SK-OV-3, 15.5 µM.

Consider `COc1ccc(C2C3=C(CCCC3=O)Nc3c2c2cc(OC)c(OC)cc2c2cc(OC)c(OC)cc32)cc1` (stereo not given), for which the IC50 in the experiment on HeLa turned out to be 2.62 µM; in the experiment on HEK-293T it was 28.3 µM; in the experiment on HT-1080, 2.62 µM; with PC-3, 5.79 µM; with SK-OV-3, 0.61 µM.

Regarding `COc1cc2c3c(c4cc(OC)c(OC)cc4c2cc1OC)C(c1ccc(C)cc1)C1=C(CCCC1=O)N3` (stereo not given), the IC50 in the experiment with HeLa is 4.79 µM; in the experiment on HEK-293T, 38.9 µM; with HT-1080 it was 5.63 µM; with PC-3 it was 7.17 µM; in the experiment on SK-OV-3 it was 1.62 µM.

As to `COc1cc2c3c(c4cc(OC)c(OC)cc4c2cc1OC)C(c1ccc(C(C)C)cc1)C1=C(CCCC1=O)N3` (stereo not given), the IC50 in the experiment with HeLa was 13.6 µM; in the experiment with HEK-293T it was 41.5 µM; in the experiment on HT-1080, 11.7 µM; in the experiment on PC-3, 5.67 µM; with SK-OV-3 it was 4.81 µM.
